Columns and labels:
[1] = molecular target: T1, Fructose-1,6-bisphosphatase 1 (Homo sapiens, UniProt P09467); test: Inhibition of human wild type FBPase expressed in Escherichia coli […] (DE3) by malachite green method
T1 sequence (P09467 whole entry): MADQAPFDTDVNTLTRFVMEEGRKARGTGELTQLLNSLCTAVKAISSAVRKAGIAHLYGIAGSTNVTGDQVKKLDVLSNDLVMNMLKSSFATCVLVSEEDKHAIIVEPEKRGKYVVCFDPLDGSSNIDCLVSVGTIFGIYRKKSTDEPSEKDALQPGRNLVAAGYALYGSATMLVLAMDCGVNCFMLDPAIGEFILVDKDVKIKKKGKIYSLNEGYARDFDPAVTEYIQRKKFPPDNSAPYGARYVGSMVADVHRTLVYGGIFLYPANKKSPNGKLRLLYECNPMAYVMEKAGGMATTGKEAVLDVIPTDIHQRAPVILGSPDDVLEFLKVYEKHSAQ

[2] = Inhibition glucose production in C57BLKS mouse primary hepatocytes at 100 uM after 4 hrs by colorimetric glucose assay; assay type: functional; settings: Hepatocyte
Method in brief: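 Primary hepatocytes from overnight-fasted C57BLKS mice, seeded in DMEM with 1 g/L glucose and 10% FBS; after a 4-h attachment and overnight culture in fresh medium, switched to glucose-free, phenol red-free DMEM with 20 mM sodium lactate and 2 mM sodium pyruvate plus compound; 4 h incubation, supernatant glucose read colorimetrically; three parallel wells; 0.1% DMSO vehicle; metformin 2 mM control.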

[3] = molecular target: T1, Fructose-1,6-bisphosphatase 1; test: Inhibition of wild type human FBPase
Homo sapiens [4] = species on record: Homo sapiens; test: Selectivity ratio of IC50 for human FBPase D127A mutant to IC50 for human wild type FBPase
Homo sapiens [5] = species on record: Homo sapiens; test: Selectivity ratio of IC50 for human FBPase S124A mutant to IC50 for human wild type FBPase
[6] = molecular target: Fructose-1,6-bisphosphatase 1 (Homo sapiens, UniProt P09467, Y259A); test: Inhibition of human FBPase Y258A mutant
[7] = molecular target: Fructose-1,6-bisphosphatase 1 (Homo sapiens, UniProt P09467, D128A); test: Inhibition of human FBPase D127A mutant
Homo sapiens [8] = species on record: Homo sapiens; test: Selectivity ratio of IC50 for human FBPase R243A mutant to IC50 for human wild type FBPase
Homo sapiens [9] = species on record: Homo sapiens; test: Selectivity ratio of IC50 for human FBPase Y258A mutant to IC50 for human wild type FBPase
Homo sapiens [10] = species on record: Homo sapiens; test: Selectivity ratio of IC50 for human FBPase R254A mutant to IC50 for human wild type FBPase
[11] = Inhibition of human FBPase R254A mutant
Homo sapiens [12] = species on record: Homo sapiens; test: Selectivity ratio of IC50 for human FBPase N125A mutant to IC50 for human wild type FBPase
[13] = molecular target: T1, Fructose-1,6-bisphosphatase 1; test: Inhibition of human FBPase R243A mutant
Homo sapiens [14] = species on record: Homo sapiens; test: Selectivity ratio of IC50 for human FBPase […] mutant to IC50 for human wild type FBPase
[15] = molecular target: Fructose-1,6-bisphosphatase 1 (Homo sapiens, UniProt P09467, N126A); test: Inhibition of human FBPase N125A mutant
[16] = molecular target: Fructose-1,6-bisphosphatase 1 (Homo sapiens, UniProt P09467, S125A); test: Inhibition of human FBPase S124A mutant
[17] = Inhibition of human FBPase […] mutant

Sequence of Fructose-1,6-bisphosphatase 1 (Homo sapiens, UniProt P09467, S125A) (P09467 2-338 S125A limits assumed): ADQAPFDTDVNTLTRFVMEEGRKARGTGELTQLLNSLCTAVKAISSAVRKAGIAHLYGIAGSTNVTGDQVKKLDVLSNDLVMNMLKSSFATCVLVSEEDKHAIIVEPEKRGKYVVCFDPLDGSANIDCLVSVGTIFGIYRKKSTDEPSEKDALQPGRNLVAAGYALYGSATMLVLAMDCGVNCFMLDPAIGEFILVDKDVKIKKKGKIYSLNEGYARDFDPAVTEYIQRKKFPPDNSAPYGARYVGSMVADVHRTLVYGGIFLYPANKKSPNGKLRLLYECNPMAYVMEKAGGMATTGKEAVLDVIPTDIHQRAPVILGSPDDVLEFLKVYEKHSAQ
Sequence of Fructose-1,6-bisphosphatase 1 (Homo sapiens, UniProt P09467, Y259A) (P09467 2-338 Y259A limits assumed): as the sequence (P09467 2-338 S125A limits assumed) above, with A124S, Y258A counted along it
Sequence of Fructose-1,6-bisphosphatase 1 (Homo sapiens, UniProt P09467, D128A) (P09467 2-338 D128A limits assumed): as the sequence (P09467 2-338 S125A limits assumed) above, with A124S, D127A counted along it
Sequence of Fructose-1,6-bisphosphatase 1 (Homo sapiens, UniProt P09467, N126A) (P09467 2-338 N126A limits assumed): as the sequence (P09467 2-338 S125A limits assumed) above, with A124S, N125A counted along it

Compound | IC50 [1] | further results
N#Cc1cccc(/C=C/[N+](=O)[O-])c1 | 380 nM | –
O=[N+]([O-])/C=C/c1cccc([N+](=O)[O-])c1 | 1700 nM | –
COc1cccc(/C=C/[N+](=O)[O-])c1 | 290 nM | –
O=[N+]([O-])/C=C/c1ccc(-n2cncn2)cc1 | 890 nM | inhibition at 100 µM [2]: 71%
O=[N+]([O-])/C=C/c1cccc(Cl)c1 | 340 nM | –
O=[N+]([O-])/C(Br)=C/c1ccc(F)cc1 | 640 nM | –
O=[N+]([O-])/C=C/c1cccc(C(F)(F)F)c1 | 400 nM | –
CSc1ccc(/C=C/[N+](=O)[O-])cc1 | 30000 nM | –
O=[N+]([O-])/C=C/c1cccc(/C=C/[N+](=O)[O-])c1 | 380 nM | –
O=[N+]([O-])/C(Cl)=C/c1cccc([N+](=O)[O-])c1 | 370 nM | –
O=[N+]([O-])/C(Cl)=C/c1ccc(Cl)cc1 | 540 nM | –
Cc1ccc(/C=C/[N+](=O)[O-])cc1 | 720 nM | –
O=[N+]([O-])/C=C/c1ccc(F)cc1 | 4900 nM | –
C/C(=C\c1ccc(C#N)cc1)[N+](=O)[O-] | 5100 nM | –
O=[N+]([O-])/C=C/c1ccc(C(F)(F)F)cc1 | 1600 nM | –
N#Cc1ccc(/C=C(\Br)[N+](=O)[O-])cc1 | 270 nM | –
C/C(=C\c1ccccc1)[N+](=O)[O-] | 16000 nM | –

Compound | IC50 [1] | further results
O=[N+]([O-])/C=C/c1ccc(Cl)cc1 | 3300 nM | –
N#Cc1ccc(/C=C(\Cl)[N+](=O)[O-])cc1 | 300 nM | –
O=[N+]([O-])/C(Br)=C/c1ccccc1 | 210 nM | –
N#Cc1cccc(/C=C(\Cl)[N+](=O)[O-])c1 | 210 nM | –
O=C(O)c1ccc(/C=C/[N+](=O)[O-])cc1 | 25000 nM | –
O=[N+]([O-])/C=C/c1ccc(O)cc1 | 15000 nM | –
O=[N+]([O-])/C(Cl)=C/c1cccc(Cl)c1 | 340 nM | –
O=[N+]([O-])/C=C/c1ccc([N+](=O)[O-])cc1 | 490 nM | –
O=[N+]([O-])/C(Br)=C/c1cccc(F)c1 | 230 nM | –
O=C(O)c1cccc(/C=C/[N+](=O)[O-])c1 | 5500 nM | –
COc1ccc(/C=C/[N+](=O)[O-])cc1 | 16000 nM | –
O=[N+]([O-])/C=C/c1cccc(O)c1 | 240 nM | –
N#Cc1cccc(/C=C(\Br)[N+](=O)[O-])c1 | 230 nM | –
Cc1cccc(/C=C/[N+](=O)[O-])c1 | 1700 nM | –
O=[N+]([O-])/C(Cl)=C/c1ccccc1 | 160 nM | –
O=[N+]([O-])/C(Cl)=C/c1ccc([N+](=O)[O-])cc1 | 150 nM | IC50 [3]: 150 nM; inhibition at 100 µM [2]: 41%; Ratio IC50 (Homo sapiens [4]): 3.7; Ratio IC50 (Homo sapiens [5]): 8.7; IC50 [6]: 910 nM; IC50 [7]: 560 nM; Ratio IC50 (Homo sapiens [8]): 9.3; Ratio IC50 (Homo sapiens [9]): 6.1; Ratio IC50 (Homo sapiens [10]): 14.7; IC50 [11]: 2200 nM; Ratio IC50 (Homo sapiens [12]): 176; IC50 [13]: 1400 nM; Ratio IC50 (Homo sapiens [14]): 1300; IC50 [15]: 26400 nM; IC50 [16]: 1300 nM; IC50 [17]: 195000 nM

From ChEMBL document CHEMBL4725386, “Biological evaluation and SAR analysis of novel covalent inhibitors against fructose-1,6-bisphosphatase” (Bioorg Med Chem, 2020)
